The text below walks through data of PubChem BioAssay AID463079 (The Scripps Research Institute Molecular Screening Center, 2010).

About 2,000 (0.61%) of roughly 330,000 compounds were called active. The sample holds actives, similar compounds and a random draw of the others, so the mix is not that of the screen. Unmarked numbers belong to inactive results.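 The calls were made as follows: active = inhibition above that plate's mean sample inhibition plus 3 SD (cut at about 26% in these data); inactive = the rest.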

A short description of this assay: nonselective Gq signaling inhibition in CHO cells – cell-based, fluorescence, Fluo-8 calcium dye, counter-screen for OX1R antagonist project, primary screen (AID 463079).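 Also: 0% = ATP-challenged DMSO wells and 100% = DMSO wells without ATP.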 Conditions: parental CHO-K1, ATP-induced calcium, Fluo-8 fluorescence; at 5.6 µM; stronger effect = higher value. The gist of the method:
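Test system: parental CHO cells; detection: calcium-sensitive Fluo-8 fluorescence; evaluation: percent inhibition of calcium signal; also added: ATP as calcium-mobilizing challenge; repeats: one well per compound; control set: ATP-challenged DMSO wells low, unchallenged DMSO wells high; compound: single nominal dose of 5.6 µM per compound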
Broadly, the inhibition is the change of the read-out against control, counted positive when it falls. On to `CCOC(=O)c1sc(NC(=O)CSc2nc(C)cc(C(F)(F)F)n2)c(C#N)c1C`, for which the inhibition is 4.56%.
For `CC(=O)c1c(C)n(-c2ccc(N(C)C)cc2)c2ccc(OCC(N)=O)cc12` the value was -2.26%; for `COc1ccc(C(=O)Nc2cc(C)ccc2NC(=O)COc2ccccc2)cc1`, -7.7%; for `O=C(Cc1ccc(Cl)cc1)NC(=S)Nc1ccccc1O`, 39% (active).
Under `O=c1c2ccccc2nc2n1C(CSCc1cccc(C(F)(F)F)c1)CS2` (configuration not stated) stands 40.1% (active); under `Cc1ccc(Cl)c(NC(=O)CN(C)CC(=O)Nc2ccc(F)c(F)c2F)c1Cl`, -2.12%; under `Cc1ccc(C)c(S(=O)(=O)Nc2cccc(-n3cnnn3)c2)c1`, -1.77%.
For `COCCCNC(=O)c1ccc(CNS(=O)(=O)c2ccc(NC(C)=O)cc2)cc1`, the inhibition was -6.87%.
For `Cc1occc(=O)c1OCc1ccc(F)cc1` the value was -7.75%.
Under `COc1ccc(NS(=O)(=O)c2ccc(C(=O)Nc3c(C)n(C)n(-c4ccccc4)c3=O)cc2)cc1` stands -3.65%; under `CC(C)c1nnc(NC(=O)COC(=O)/C=C/c2ccc([N+](=O)[O-])cc2)s1`, -9.22%.
For `COc1ccc(CCNC(=O)CN(C)S(=O)(=O)c2ccc3nc(C)sc3c2)cc1OC` the value was -5.92%; for `CCC(=O)Nc1ccc(C(=O)CSc2nnc(CNc3ccc(Cl)cc3)o2)cc1OC`, 39.8% (active).
For the compound `CCCCn1c(SCc2ncc(-c3ccccc3)o2)nc2cc(S(N)(=O)=O)ccc21`, the inhibition is 36.6% (active).
Under `COc1cccc(OC)c1C(=O)N1CCN(Cc2cccnc2)CC1` stands 2.69%; under `CCC(C(=O)OCC(=O)Nc1ccc(C(=O)Nc2ccc(OC)cc2)cc1)c1ccccc1` (configuration not stated), 2.63%; under `Cc1ccc(SC(=O)COc2ccc(C)c(C)c2)cc1`, 11.9%.
Under `CCOC(=O)CSc1nnc(CNc2ccc(F)cc2)o1` stands 7.59%.
Under `COc1ccc(S(=O)(=O)Nc2cccnc2)c(Cl)c1Cl` stands -1.47%.
On to `CCOc1ccc(NS(=O)(=O)c2ccc(C)c(C(N)=O)c2)cc1`, for which the inhibition was -5.42%.
`COc1ccccc1CNS(=O)(=O)c1c(C)[nH]c(C)c1C(=O)N1CCCCC1`: the inhibition is -7.23%.
On to `CCc1ccc2ncc(C(=O)c3ccccc3)c(N3CCOCC3)c2c1`, for which the inhibition is -4.24%.
For `COc1cc(OC)c(-n2c(C)cc(C=O)c2C)cc1Cl` the value was -12.5%; for `Cc1ccc(S(=O)(=O)Nc2ccc3ncccc3c2)cc1`, 37.3% (active); for `Cc1cc(OCCCN2CCN(Cc3ccccc3)CC2)ccc1[N+](=O)[O-]`, 18.6%.
For `CCc1ccc(CN(C)C(=O)CCc2nnc(-c3ccc(-c4ccccc4)cc3)o2)nc1` the value was 2.52%.
For `NS(=O)(=O)c1ccc(CCNC(=O)c2ccc(Cl)cc2[N+](=O)[O-])cc1` the value was -1.67%.
As for `Cc1cc(Cl)c2oc(C(=O)N(C)C(C)c3ccccn3)c(C)c2c1` (configuration not stated), the inhibition is -25.6%.
Under `c1ccc(CN=C2Nc3ccccc3CS2)nc1` stands -13.6%.
For `Cc1ccc(S(=O)(=O)NCc2csc(C)n2)c(C)c1` the value was -13.8%; for `Cc1ccc(C)c(S(=O)(=O)N2CCN(c3ncnc4sccc34)CC2)c1`, 62.3% (active); for `COc1cc(C2OC(c3cc(OC)c(OC)c(OC)c3)C(C)C2C)cc(OC)c1OC` (configuration not stated), -16.8%.
Turning to `CN(C)C(=O)CCc1ccc2c3c([nH]c2c1)[C@]1(C)[C@@H](C(=O)N2CCOCC2)C[C@H](CC(=O)NCCc2ccccn2)C(=O)N1CC3`, the inhibition is 1.44%.
For `O=C(CNC(=O)C(c1ccccc1)c1ccccc1)N/N=C\c1ccc2c(c1)OCO2` the value was 2.64%; for `CCN(Cc1ccncc1)C(=O)c1cccc(S(=O)(=O)N2CCOCC2)c1`, -16.1%.
For `Cc1cc(C(F)F)n2nc(C(=O)Nc3ccc(S(=O)(=O)NC45CC6CC(CC(C6)C4)C5)cc3)nc2n1` the value was -7.46%; for `COc1cc(OC)c(N2CC(C(=O)Nc3cc(Cl)ccc3N3CCOCC3)CC2=O)cc1Cl` (configuration not stated), -16.6%.
For `N#Cc1ccc(C(=O)Nc2nc(-c3cccs3)c(C(=O)C(F)(F)F)s2)cc1` the value was 25.4% (active).
`CCn1nccc1C(=O)Nc1ccc(Cl)c(Cl)c1`: the inhibition is -8.3%.
Consider `CCCOc1ccc(Cc2c(O)nc(N)[nH]c2=O)cc1C`, for which the inhibition is -2.86%.
As for `COc1cc(CC(=O)Nc2nc(-c3ccc(F)c(F)c3)cs2)cc(OC)c1OC`, the inhibition is 50.5% (active).
Under `COCCCNc1nc2c(-c3cccc(C)c3)nnn2c2ccc(Cl)cc12` stands -27.9%; under `COc1ccc(NS(=O)(=O)c2cc(NC(=O)C3CCCCC3)ccc2N2CCOCC2)cc1`, 5.3%.
`Fc1ccc2[nH]c3c(N4CCSCC4)ncnc3c2c1`: the inhibition was 58.3% (active).
Under `O=C(O)/C=C/c1ccc(OCCCF)cc1` stands -5.89%; under `CCC(C)NC(=O)C1c2ccccc2Oc2ccccc21` (configuration not stated), -11.6%.
Under `CCOC(=O)c1ccc(NC(=O)CSc2nnc(COc3ccccc3OC)n2C)cc1` stands -24.5%.
For `Cc1ccc(OCc2cc(C(=O)N(C)CCc3ccccc3)no2)cc1C` the value was -11.5%.
As to `COc1cc(NC(=O)CCNC(=O)Cn2ccc3ccccc3c2=O)cc(OC)c1OC`, the inhibition was 0.46%.
For `CC[C@]12c3[nH]c4ccc(Cl)cc4c3CCN1C(=O)[C@@H](CC(=O)NCCN1CCOCC1)C[C@@H]2C(=O)N1CCN(C(=O)C2CC2)CC1`, the inhibition was -12.4%.
Turning to `COc1ccc(Cl)cc1-n1c(C)cc(C(=O)OCC(=O)N2CC(=O)Nc3ccccc32)c1C`, the inhibition was -26.4%.
Under `COc1ccc(C(=O)NC2CCCc3c2cnn3-c2cccc(C)c2C)c(OC)n1` (configuration not stated) stands 40.4% (active); under `COc1ccc(C(=O)Nc2cc(S(=O)(=O)N3CCCC3)ccc2Cl)cc1`, -15.8%; under `COCc1c(C(=O)OCC(=O)Nc2ccc(OC(F)F)cc2)oc2ccccc12`, -11.9%.
In the case of `Cc1ccc(N2CCN(S(=O)(=O)N(C)C)CC2)cc1Cl`, the inhibition is -18.3%.
Under `CCSc1nc(=S)n(CC)c(C)c1C(C)=O` stands -1.19%.
For `O=C(N/C(=C\c1ccc(O)cc1)C(=O)N1CCCCC1)c1ccccc1` the value was -2.82%.
